Assay results as given in ChEMBL document CHEMBL1122788, “Quantitative relationships between alpha-adrenergic activity and binding affinity of alpha-adrenoceptor agonists and antagonists” (J Med Chem, 1984).

Assays:
[1] = target: T1, Adrenergic receptor alpha-2 (Rattus norvegicus, UniProt P22086+P19328+P22909); test: 50% inhibition of specific [3H]clonidine binding (0.4 nM) to Alpha-2 adrenergic receptors in rat isolated brain membranes; assay type: cell membranes, Membrane
T1 sequence (P22086 whole entry): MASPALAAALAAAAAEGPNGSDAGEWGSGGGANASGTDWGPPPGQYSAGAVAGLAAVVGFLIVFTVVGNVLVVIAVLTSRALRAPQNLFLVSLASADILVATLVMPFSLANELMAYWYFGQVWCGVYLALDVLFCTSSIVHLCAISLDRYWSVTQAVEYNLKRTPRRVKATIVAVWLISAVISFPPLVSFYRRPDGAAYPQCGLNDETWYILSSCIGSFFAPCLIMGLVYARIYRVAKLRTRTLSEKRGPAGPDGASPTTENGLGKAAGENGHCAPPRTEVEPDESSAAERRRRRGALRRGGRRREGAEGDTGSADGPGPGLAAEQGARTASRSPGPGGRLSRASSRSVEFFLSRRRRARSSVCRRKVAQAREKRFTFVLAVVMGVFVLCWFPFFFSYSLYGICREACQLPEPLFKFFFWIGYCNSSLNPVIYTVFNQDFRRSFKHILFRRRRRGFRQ
T1 sequence (P19328 whole entry): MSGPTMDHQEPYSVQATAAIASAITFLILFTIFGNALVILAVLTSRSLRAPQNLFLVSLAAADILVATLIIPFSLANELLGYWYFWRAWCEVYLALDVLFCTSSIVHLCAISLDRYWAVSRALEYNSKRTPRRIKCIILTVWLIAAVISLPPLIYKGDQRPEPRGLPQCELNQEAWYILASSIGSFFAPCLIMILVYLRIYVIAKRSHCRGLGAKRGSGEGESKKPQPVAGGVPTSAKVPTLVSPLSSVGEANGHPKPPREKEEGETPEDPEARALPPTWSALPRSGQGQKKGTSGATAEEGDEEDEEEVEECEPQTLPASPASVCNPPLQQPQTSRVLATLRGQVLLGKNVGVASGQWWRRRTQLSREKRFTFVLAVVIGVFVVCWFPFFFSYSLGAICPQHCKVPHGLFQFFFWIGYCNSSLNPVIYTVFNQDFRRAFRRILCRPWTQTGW
T1 sequence (P22909 whole entry): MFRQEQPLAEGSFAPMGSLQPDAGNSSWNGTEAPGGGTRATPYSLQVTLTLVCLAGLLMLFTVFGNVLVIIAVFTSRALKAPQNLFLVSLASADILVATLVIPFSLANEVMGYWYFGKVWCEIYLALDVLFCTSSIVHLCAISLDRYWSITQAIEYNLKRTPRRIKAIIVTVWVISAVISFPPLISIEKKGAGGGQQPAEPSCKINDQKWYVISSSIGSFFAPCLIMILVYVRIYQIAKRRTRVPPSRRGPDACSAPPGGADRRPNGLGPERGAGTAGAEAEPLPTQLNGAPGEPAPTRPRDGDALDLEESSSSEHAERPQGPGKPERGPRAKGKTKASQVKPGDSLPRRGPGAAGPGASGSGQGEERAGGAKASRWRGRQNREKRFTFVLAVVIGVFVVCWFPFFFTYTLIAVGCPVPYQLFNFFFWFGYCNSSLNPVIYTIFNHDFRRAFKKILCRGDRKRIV
Summary of the method: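 Whole rat brain (minus cerebellum) from male Wistar rats (200–250 g), homogenized in ice-cold 50 mM Tris-HCl pH 7.7 and washed twice at 50000g. Bound ligand was collected by rapid filtration and counted. IC50 was derived by log-probit analysis.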

Rattus norvegicus [2] = test: Hypertensive activity (increase in arterial pressure to 60 mmHg)) after i.v. administration to pithed rats.
[3] = target: T2, Adrenergic receptor alpha-1 (Rattus norvegicus, UniProt P15823+P23944+P43140); test: Binding affinity against alpha-1 adrenergic receptor is the ability to inhibit the specific [3H]prazosin binding (0.2 nM) to rat isolated brain membranes by 50% was reported.
T2 sequence (P15823 whole entry): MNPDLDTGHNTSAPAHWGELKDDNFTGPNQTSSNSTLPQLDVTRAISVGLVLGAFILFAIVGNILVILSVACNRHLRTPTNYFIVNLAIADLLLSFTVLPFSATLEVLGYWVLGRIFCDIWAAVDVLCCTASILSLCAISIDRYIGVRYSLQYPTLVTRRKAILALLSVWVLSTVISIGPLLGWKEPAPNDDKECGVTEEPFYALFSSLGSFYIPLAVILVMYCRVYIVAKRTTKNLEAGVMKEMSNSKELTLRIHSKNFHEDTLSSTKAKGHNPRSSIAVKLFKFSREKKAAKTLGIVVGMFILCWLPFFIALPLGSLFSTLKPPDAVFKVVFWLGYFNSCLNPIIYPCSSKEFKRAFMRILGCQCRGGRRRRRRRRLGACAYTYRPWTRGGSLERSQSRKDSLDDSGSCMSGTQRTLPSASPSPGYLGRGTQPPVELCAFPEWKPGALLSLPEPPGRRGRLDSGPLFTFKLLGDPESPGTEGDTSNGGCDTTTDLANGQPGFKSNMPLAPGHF
T2 sequence (P23944 whole entry): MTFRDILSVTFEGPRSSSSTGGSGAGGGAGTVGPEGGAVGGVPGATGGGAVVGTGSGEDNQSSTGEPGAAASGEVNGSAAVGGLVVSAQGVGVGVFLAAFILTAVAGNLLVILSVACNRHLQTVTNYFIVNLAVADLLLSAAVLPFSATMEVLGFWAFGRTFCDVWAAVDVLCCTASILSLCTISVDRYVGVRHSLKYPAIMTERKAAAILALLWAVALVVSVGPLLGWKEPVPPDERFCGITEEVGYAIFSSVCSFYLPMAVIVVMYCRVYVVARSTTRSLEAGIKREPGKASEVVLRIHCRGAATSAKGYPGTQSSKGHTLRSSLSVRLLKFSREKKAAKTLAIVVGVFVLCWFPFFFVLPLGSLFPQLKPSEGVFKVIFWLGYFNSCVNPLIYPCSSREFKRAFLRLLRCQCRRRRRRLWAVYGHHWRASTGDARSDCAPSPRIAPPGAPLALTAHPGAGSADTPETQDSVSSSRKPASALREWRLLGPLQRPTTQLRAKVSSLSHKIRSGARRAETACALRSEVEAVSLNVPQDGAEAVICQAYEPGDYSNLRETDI
T2 sequence (P43140 whole entry): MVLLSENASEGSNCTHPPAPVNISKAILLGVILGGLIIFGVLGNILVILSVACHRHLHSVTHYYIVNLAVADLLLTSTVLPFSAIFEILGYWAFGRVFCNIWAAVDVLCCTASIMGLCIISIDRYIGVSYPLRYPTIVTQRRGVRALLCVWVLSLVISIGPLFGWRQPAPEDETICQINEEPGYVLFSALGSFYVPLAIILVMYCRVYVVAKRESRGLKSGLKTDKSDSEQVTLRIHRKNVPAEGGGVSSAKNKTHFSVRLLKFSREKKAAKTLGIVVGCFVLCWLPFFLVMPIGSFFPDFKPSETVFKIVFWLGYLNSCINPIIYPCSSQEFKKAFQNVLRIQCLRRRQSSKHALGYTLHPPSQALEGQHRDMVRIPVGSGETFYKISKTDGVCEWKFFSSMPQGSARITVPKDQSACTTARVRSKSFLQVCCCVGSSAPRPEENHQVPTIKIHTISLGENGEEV

Rattus norvegicus [4] = test: Hypotensive activity (25% decrease in arterial pressure) after i.v. administration to anesthetized normotensive rats.
[5] = target: T1, Adrenergic receptor alpha-2; test: Binding affinity against alpha-2 adrenergic receptor is the ability to inhibit the specific [3H]clonidine binding (0.4 nM) to rat isolated brain membranes by 50% was reported.; design: species or system Membrane
Summary of the method: (§1)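 Whole rat brain (minus cerebellum) from male Wistar rats (200–250 g), homogenized in ice-cold 50 mM Tris-HCl pH 7.7 and washed twice at 50000g. […] Bound ligand was collected by rapid filtration and counted. IC50 was derived by log-probit analysis.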

[6] = target: T2, Adrenergic receptor alpha-1; test: Binding affinity against alpha-1 adrenergic receptor is the ability to inhibit the specific [3H]prazosin binding (0.2 nM) to rat isolated brain membranes by 50% was reported; 5.8*10e-7; assay type: tissue-based, Membrane
Summary of the method: (§2)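 Whole rat brain (minus cerebellum) from male Wistar rats (200–250 g), homogenized in ice-cold 50 mM Tris-HCl pH 7.7 and washed twice at 50000g. […] Bound ligand was collected by filtration and counted. IC50 was derived by log-probit analysis.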

[7] = target: T1, Adrenergic receptor alpha-2; test: Binding affinity against Alpha-2 adrenergic receptor is the ability to inhibit the specific [3H]clonidine binding (0.4 nM) to rat isolated brain membranes by 50% was reported; 9.1*10e-9; assay type: tissue-based, Membrane; summary of the method: as §1
[8] = target: T2, Adrenergic receptor alpha-1; test: Binding affinity against alpha-1 adrenergic receptor is the ability to inhibit the specific [3H]-prazosin binding (0.2 nM) to rat isolated brain membranes by 50% was reported; 4.85*10e-6; assay type: tissue-based, Membrane; summary of the method: as §2

CN(C)C1CCc2c(ccc(O)c2O)C1 (stereo not given)
IC50 [1]: 17 nM
pC60 (Rattus norvegicus [2]): 1.2 uM kg-1
IC50 [3]: 39 µM

CCCN(CCC)C1CCc2ccc(O)cc2C1 (stereo not given)
IC50 [1]: 1200 nM
pC60 (Rattus norvegicus [2]): -0.09 uM kg-1
IC50 [3]: 18 µM

COc1ccc(OC)c(C(O)C(C)N)c1 (stereo not given) [METHOXAMINE]
IC50 [1]: 3600 nM
pC60 (Rattus norvegicus [2]): 0.75 uM kg-1
IC50 [3]: 170 µM

Clc1cccc(Cl)c1NC1=NCCN1 [CLONIDINE]
pC25 (Rattus norvegicus [4]): 2.04 uM kg-1
pC60 (Rattus norvegicus [2]): 1.78 uM kg-1

Brc1c(NC2=NCCN2)ccc2nccnc12 [BRIMONIDINE]
pC25 (Rattus norvegicus [4]): 1.55 uM kg-1

CCCN(CCC)C1CCc2cc(O)c(O)cc2C1 (stereo not given)
IC50 [1]: 87 nM
pC60 (Rattus norvegicus [2]): 0.36 uM kg-1
IC50 [3]: 24 µM

Oc1ccc(NC2=NCCN2)cc1O
pC60 (Rattus norvegicus [2]): 2.44 uM kg-1
IC50 [5]: 14 nM
IC50 [3]: 5.1 µM

Cc1cc(C(C)(C)C)cc(C)c1CC1=NCCN1 [XYLOMETAZOLINE]
pC25 (Rattus norvegicus [4]): 0.26 uM kg-1
pC60 (Rattus norvegicus [2]): 1.12 uM kg-1
IC50 [6]: 580 nM

CCCN(CCC)C1CCc2c(O)cccc2C1 (stereo not given) [5-OH-DPAT]
IC50 [1]: 850 nM
pC60 (Rattus norvegicus [2]): -0.13 uM kg-1
IC50 [3]: 18 µM

Cc1csc(Cl)c1NC1=NCCN1 [TIAMENIDINE]
pC25 (Rattus norvegicus [4]): 0.69 uM kg-1
pC60 (Rattus norvegicus [2]): 1.2 uM kg-1
IC50 [7]: 9.1 nM
IC50 [8]: 4.85 µM

N=C(N)N/N=C/c1c(Cl)cccc1Cl [GUANABENZ]
IC50 [1]: 1.7 nM
pC60 (Rattus norvegicus [2]): 0.93 uM kg-1
